# PRMT1 inh: PRMT1 (human) inhibition, primary screen. Q99873. recombinant PRMT1, activity-based probe fluorescence polarization. inhibition, % at 2.79 µM. 370,000 tested, 1.3% active;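 active = inhibition above about 21% made by adding two undisclosed values, limit read from the data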
# Target sequence (Q99873 whole entry, looked up): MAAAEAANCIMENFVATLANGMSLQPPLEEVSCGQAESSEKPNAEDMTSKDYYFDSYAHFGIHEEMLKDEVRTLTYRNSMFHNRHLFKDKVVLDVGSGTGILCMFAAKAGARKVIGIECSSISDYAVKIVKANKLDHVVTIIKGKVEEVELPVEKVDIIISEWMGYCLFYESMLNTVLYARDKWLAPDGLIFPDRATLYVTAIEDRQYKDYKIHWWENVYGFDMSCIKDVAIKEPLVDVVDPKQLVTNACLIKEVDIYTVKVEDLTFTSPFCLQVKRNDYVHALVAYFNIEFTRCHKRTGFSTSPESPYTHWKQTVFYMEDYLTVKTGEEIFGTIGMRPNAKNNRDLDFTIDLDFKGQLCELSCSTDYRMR
# HTRA1 inhibitor: HTRA1 (human) protease inhibition; recombinant HTRA1, FP-rhodamine activity-based probe, fluorescence polarization; inhibition, % at 5.96 µM; 340,000 tested, 0.5% active; in the data active = inhibition above about 36%
# rCAG RNA binder: r(CAG) repeat RNA binding; 370,000 tested, 1.3% active; AID 651821; inhibition, % at 3 µM; TO-PRO-1 dye displacement fluorescence;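 active = inhibition above the plate cutoff, the mean of all test compounds on that plate plus 3 SD, cut at about 35% in these data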;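 also: higher means more dye released from RNA so lower well fluorescence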
# SIAE inh: human SIAE inhibition, primary screen | SIAE FP-Rh probe binding, fluorescence polarization | 370,000 tested, 0.69% active | inhibition, % at 9.66 µM | Q9HAT2;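 active = inhibition above a cutoff: mean of compounds within the control limits plus 3 SD of those, cut at about 17% in these data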
# TCR-CD3 inh: blocks the human TCR-CD3 interaction. TAMRA-labeled TCR probe fluorescence, biochemical. inhibition, % at 9.4 µM. AID 651800. 360,000 tested, 0.37% active; in the data active = inhibition above about 19%;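 also: recombinant mutant TCR 2C K166C tagged with TAMRA read by polarization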
# mABHD4 FP: inhibits mouse alpha/beta hydrolase domain 4. AID 720543. Q8VD66. inhibition, % at 8.92 µM. 370,000 tested, 0.54% active. purified mABHD4, FP-Rh probe fluorescence polarization;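 active = inhibition exceeding the mean over every tested compound plus 3 SD, cut at about 30% in these data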
#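 assay system = mABHD4 protein | compound dosing = single nominal dose of 8.92 µM, 0.89% DMSO final | read-out basis = percent inhibition of probe binding, normalized to plate controls | schedule = Enzyme–compound pre-incubation 45 min, then probe 60 min, both 25 °C | detection = fluorescence polarization, excitation 525 nm, emission 598 nm, BODIPY TMR filters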
# rCAG binder conf: r(CAG) RNA repeat binding, confirmation. inhibition, % at 3 µM. shares compounds with rCAG RNA binder. TO-PRO-1 dye displacement fluorescence. 4,300 tested, 70% active;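 active = inhibition above a per-plate cutoff, the mean inhibition of sample wells plus 3 SD, cut at about 35% in these data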;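 also: loss of TO-PRO-1 fluorescence as compound displaces dye from 1x1 AA loop RNA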
# dCAG dye counter: disrupts DNA CAG TO-PRO-1 complex, flagging rCAG hits. shares compounds with rCAG RNA binder. d(CAG) DNA oligo TO-PRO-1 dye displacement, fluorescence. inhibition, % at 3 µM. 4,300 tested, 94% active. AID 652068;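 active = inhibition above its plate's cutoff, the mean test-well inhibition plus 3 SD, cut at about 4.8% in these data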;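 also: hits displace the dye from DNA and so lower well fluorescence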
# A number is an active result; 0 = inactive; - = not tested or not shown. A selection: hits, their analogues and other compounds. The true share with any hit is near 3.5%.
SMILES,PRMT1 inh,HTRA1 inhibitor,rCAG RNA binder,SIAE inh,TCR-CD3 inh,mABHD4 FP,rCAG binder conf,dCAG dye counter
Cc1ccc(C2=NOC(=O)/C2=C\c2ccc(C)o2)cc1,0,0,37,0,0,0,0,6.8
O=C(COC(=O)c1ccc(Sc2ncn[nH]2)c([N+](=O)[O-])c1)Nc1ccc(Cl)c(Cl)c1,0,-,64,0,-,0,46,14
O=C(CCN1CCC(c2ccccc2)C1)c1cccs1 (stereo unspecified),0,0,0,0,0,0,-,-
O=C(O)C1C2C=CC(O2)C1C(=O)NCCC1=CCCCC1 (stereo unspecified),-,0,-,-,-,-,-,-
CCc1ccc(CC2S/C(=C(\C#N)C(C)=O)NC2=O)cc1 (stereo unspecified),0,0,37.2,0,0,0,0,0
O=c1[nH]c(/C=C/c2ccccc2Cl)c([N+](=O)[O-])c(=O)[nH]1,0,0,0,0,0,0,-,-
COc1ccc2ccccc2c1/C=N/NC(=O)c1cccc(Br)c1,0,0,0,0,0,0,-,-
CCC(C(=O)Nc1ccc(C(=O)Nc2ccccc2C(=O)O)cc1)c1ccccc1 (stereo unspecified),0,0,75,0,0,0,67,27
CCc1nnc(NS(=O)(=O)c2ccc(NCc3cc(Cl)ccc3O)cc2)s1,0,0,65.0,0,0,0,46.2,14.4
CN1[C@@H](Cc2ccccc2)COc2cccc(F)c2S1(=O)=O,0,-,0,0,-,0,-,-
COC(=O)C(C)N1C(=O)S/C(=C\c2ccc(-c3ccc(C(=O)O)cc3C)o2)C1=O (stereo unspecified),0,0,44,0,0,0,0,7.8
COc1ccc(NS(=O)(=O)c2ccc(NS(=O)(=O)c3ccc(SC)cc3)cc2)c(OC)c1,0,0,38,0,0,0,43,13
CCOc1ccc2nc(NS(=O)(=O)c3ccc4c(c3)n(C)c(=O)n4C)sc2c1,0,0,44,0,0,0,0,8.3
Cc1ccc(C(=O)Nn2cnc3scc(-c4cccs4)c3c2=O)c(O)c1,0,0,40,0,0,0,0,8.7
O=C1CSc2ccc(C(=O)Nc3cccc(S(=O)(=O)Nc4ccc(Br)cc4)c3)cc2N1,21.5,0,39.1,0,0,0,45.3,15.3
CCCc1ccc(-c2cc(C(=O)N/N=C/c3ccc([N+](=O)[O-])o3)c3ccccc3n2)cc1,0,0,44.9,0,0,0,36.1,19.0
O=C(Nc1cc(S(=O)(=O)N2CCOCC2)ccc1O)c1ccc(S(=O)(=O)N2CCCCC2)cc1,0,0,40.0,0,0,0,37.0,10.3
CN(C)[C@H]1CCN(c2ccc3c(c2)O[C@H]2CCN(C2)S3(=O)=O)C1,0,-,0,0,-,0,-,-
O=C(Nc1ccc2ncccc2c1)c1cc(-c2ccc(Cl)cc2)nc2ccccc12,0,-,0,0,-,0,-,-
Cc1cc(C)c(C)c(S(=O)(=O)N2C(=S)NC(=O)C2CC(C)C)c1C (stereo unspecified),0,0,41,0,0,0,0,8.0
NC(=O)NC(=O)CSc1ccccc1,0,0,0,0,0,0,-,-
O=C(CSc1nc2ccccc2c(=O)n1Cc1ccccc1)Nc1ccc(Br)cc1C(=O)O,0,0,66,0,0,0,83,56
Cc1ccc(S(=O)(=O)N2[C@@H](c3ccc(Cl)cc3)C(C(=O)O)=C[C@H]2CC2CCCC2)cc1,0,0,77,0,0,0,77,40
COC(=O)C1CN(Cc2cn(Cc3ccc(OC)cc3)nn2)CCS(=O)(=O)N1Cc1ccc(Cl)cc1 (stereo unspecified),0,-,0,0,-,0,-,-

# Assay outcomes deposited in PubChem BioAssay by The Scripps Research Institute Molecular Screening Center.
